Results on 7 compounds are retold here after ChEMBL document CHEMBL1123632, “Cardiotonic agents. 7. Inhibition of separated forms of cyclic nucleotide phosphodiesterase from guinea pig cardiac muscle by 4,5-dihydro-6-[4-(1H-imidazol-1-yl)phenyl]-3(2H)-pyridazinones and related compounds. Structure-activity relationships and correlation with in vivo positive inotropic …” (J Med Chem, 1987).

Broadly, the ED50 is the dose at which the effect has come halfway, by size or by number of responders. Low values mean greater potency, high ones weaker potency. Usually inhibition stands for the change of the read-out against control, counted positive when it falls. As usually defined, the IC50 is the point on the concentration scale where inhibition reaches its midpoint. Read a high IC50 as weaker potency.

Several values for one entry are separate records, joined by “and”; a condition that tells them apart may be missing. Identical values can stand only once.

The species entered for test [1] is Canis familiaris. Put plainly: Effective dose required to increase myocardial contractility in dog. To be noted: Canis lupus familiaris, Myocardium. It counts as functional. Summed up:
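Anesthetized mongrel dogs (either sex): pentobarbital 35 mg/kg iv, then 5 mg kg⁻¹ h⁻¹ infusion. After 30-min control, compound in saline or dilute HCl/NaOH diluted with saline given iv over 1 min, cumulative half-log doses (typically four to six), 10–30 min apart.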

In test [2] the target is T1, cGMP-dependent 3',5'-cyclic phosphodiesterase (Homo sapiens, UniProt O00408). Nature of the test: Inhibition of cGMP PDE II enzyme in guinea pig at 1E-5M concentration. To be noted: Cavia porcellus; target entry is the homologue from another species.
T1 sequence (O00408 whole entry): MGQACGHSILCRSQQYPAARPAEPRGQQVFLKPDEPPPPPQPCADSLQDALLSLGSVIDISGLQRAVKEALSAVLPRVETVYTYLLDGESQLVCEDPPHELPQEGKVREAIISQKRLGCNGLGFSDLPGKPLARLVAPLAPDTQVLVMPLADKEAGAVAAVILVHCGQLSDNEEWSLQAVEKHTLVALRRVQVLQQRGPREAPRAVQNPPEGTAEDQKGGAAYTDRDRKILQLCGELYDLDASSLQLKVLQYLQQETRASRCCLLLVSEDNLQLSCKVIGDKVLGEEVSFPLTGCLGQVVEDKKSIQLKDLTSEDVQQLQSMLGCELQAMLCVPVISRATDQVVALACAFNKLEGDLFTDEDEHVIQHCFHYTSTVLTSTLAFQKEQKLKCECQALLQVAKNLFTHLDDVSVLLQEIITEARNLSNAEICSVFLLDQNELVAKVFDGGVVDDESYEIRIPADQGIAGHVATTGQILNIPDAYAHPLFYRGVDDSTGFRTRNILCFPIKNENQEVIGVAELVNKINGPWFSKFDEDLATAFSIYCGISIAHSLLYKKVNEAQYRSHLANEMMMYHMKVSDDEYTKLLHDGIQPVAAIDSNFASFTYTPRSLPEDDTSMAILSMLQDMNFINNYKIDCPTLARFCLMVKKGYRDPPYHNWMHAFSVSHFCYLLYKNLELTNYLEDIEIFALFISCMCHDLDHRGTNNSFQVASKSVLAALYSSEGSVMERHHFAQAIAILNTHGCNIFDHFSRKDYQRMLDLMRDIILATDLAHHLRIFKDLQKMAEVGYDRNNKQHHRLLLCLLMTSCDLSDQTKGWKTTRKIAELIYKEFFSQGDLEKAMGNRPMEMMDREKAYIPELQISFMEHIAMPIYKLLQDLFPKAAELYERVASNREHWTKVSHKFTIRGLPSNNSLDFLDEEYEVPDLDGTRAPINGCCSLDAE
Test [3] has as its target T2, Phosphodiesterase 1 (Homo sapiens, UniProt P54750+Q01064+Q14123). Put plainly: Inhibition of cAMP PDE I enzyme in guinea pig at 1E-5M concentration. Type of test: protein assay. To be noted: Cavia porcellus; target entry is the homologue from another species.
The target of test [4] is T2, Phosphodiesterase 1. Put plainly: Inhibition of cGMP PDE I enzyme in guinea pig at 1E-4M concentration. It counts as protein assay. To be noted: Cavia porcellus; target entry is the homologue from another species.
The target of test [5] is T1, cGMP-dependent 3',5'-cyclic phosphodiesterase. Put plainly: Inhibition of cGMP PDE II enzyme in guinea pig at 1E-4M. Particulars: Cavia porcellus; target entry is the homologue from another species.
The target of test [6] is T2, Phosphodiesterase 1. Put plainly: Inhibition of cGMP PDE I enzyme in guinea pig at 1E-5M concentration. It counts as protein assay. Particulars: Cavia porcellus; target entry is the homologue from another species.
Test [7] deals with T2, Phosphodiesterase 1. Put plainly: Inhibition of cAMP PDE I enzyme in guinea pig at 1E-4M concentration. It counts as protein assay. To be noted: Cavia porcellus; target entry is the homologue from another species.
Test [8] concerns the target T1, cGMP-dependent 3',5'-cyclic phosphodiesterase. Nature of the test: Inhibition of cAMP PDE II enzyme in guinea pig at 1E-5M concentration. To be noted: Cavia porcellus; target entry is the homologue from another species.
Test [9] has as its target T3, Phosphodiesterase 3 (Homo sapiens, UniProt Q14432+Q13370). Nature of the test: Inhibition of cAMP PDE III enzyme in guinea pig at 1E-4M concentration. Type of test: protein assay. To be noted: Cavia porcellus; target entry is the homologue from another species.
For test [10], the target named is T1, cGMP-dependent 3',5'-cyclic phosphodiesterase. Put plainly: Inhibition of cAMP PDE II enzyme in guinea pig at 1E-4M. To be noted: Cavia porcellus; target entry is the homologue from another species.
For test [11], the target named is T3, Phosphodiesterase 3. Nature of the test: Inhibition of cAMP PDE III enzyme in guinea pig at 1E-5M concentration. It counts as protein assay. Particulars: Cavia porcellus; target entry is the homologue from another species.
Test [12] concerns the target T2, Phosphodiesterase 1. Put plainly: Inhibition of cAMP PDE I enzyme in guinea pig at 1E-4M. Type of test: protein assay. To be noted: Cavia porcellus; target entry is the homologue from another species.
In test [13] the target is T2, Phosphodiesterase 1. Nature of the test: Inhibition of cGMP PDE I enzyme in guinea pig at 1E-4M. Type of test: protein assay. To be noted: Cavia porcellus; target entry is the homologue from another species.
Test [14] deals with T1, cGMP-dependent 3',5'-cyclic phosphodiesterase. Nature of the test: Inhibitory concentration against cGMP PDE II enzyme in guinea pig. On the set-up: species or system Cavia porcellus. To be noted: target entry is the homologue from another species.
Test [15] addresses PDE I (Cavia porcellus). Put plainly: Inhibitory concentration against cGMP PDE I enzyme in guinea pig.
Test [16] is described as follows: Ratio of IC50 values for PDE III and PDE I.
In test [17] the target is T1, cGMP-dependent 3',5'-cyclic phosphodiesterase. Put plainly: Inhibition of cGMP PDE II enzyme in guinea pig at 1E-4M concentration. Particulars: Cavia porcellus; target entry is the homologue from another species.
In test [18] the target is PDE I (Cavia porcellus). Nature of the test: Inhibitory concentration against cAMP PDE I enzyme in guinea pig.
Test [19] concerns PDE II (Cavia porcellus). Put plainly: Inhibition of cAMP PDE II enzyme in guinea pig at 1E-4M concentration.
For test [20], the target named is T3, Phosphodiesterase 3. Put plainly: Inhibitory concentration against cAMP PDE III enzyme in guinea pig. Type of test: protein assay, Cavia porcellus. Particulars: target entry is the homologue from another species.
The nature of test [21]: Ratio of IC50 values for PDE III and PDE II.
In test [22] the target is T1, cGMP-dependent 3',5'-cyclic phosphodiesterase. Nature of the test: Inhibition of PDE II enzyme in guinea pig. On the set-up: species or system Cavia porcellus. To be noted: target entry is the homologue from another species.
Test [23] concerns the target T2, Phosphodiesterase 1. Put plainly: Inhibitory concentration against cGMP PDE I enzyme in guinea pig. Type of test: protein assay, Cavia porcellus. Particulars: target entry is the homologue from another species.
Test [24] deals with T2, Phosphodiesterase 1. Put plainly: Inhibitory concentration against cAMP PDE I enzyme in guinea pig. It counts as protein assay, Cavia porcellus. Particulars: target entry is the homologue from another species.
The target in test [25] is T3, Phosphodiesterase 3. Put plainly: Inhibition of cAMP PDE III enzyme in guinea pig at 1E-4M. Particulars: Cavia porcellus; target entry is the homologue from another species. It counts as protein assay.
In test [26] the target is T1, cGMP-dependent 3',5'-cyclic phosphodiesterase. Nature of the test: Inhibitory concentration against cAMP PDE II enzyme in guinea pig. On the set-up: species or system Cavia porcellus. Particulars: target entry is the homologue from another species.
Test [27] shares this target. Put plainly: Inhibition of cGMP PDE II enzyme in guinea pig at 10e-4 M. Particulars: Cavia porcellus, target entry is the homologue from another species.

Compound `O=C1CCC(c2ccc(-n3ccnc3)cc2)=NN1` [IMAZODAN] came in with an ED50 in test [1] of 0.045 mg/kg. Further, the inhibition is 7% in test [2]; 3% in test [3]; 10% in test [4]; 20% in [5]; 3% in [6]; 8% in test [7]. For the same compound, the inhibition in test [8] is 4%; in test [9], 76%; in [10], 17%; in [11], 57%.
For the compound `CC1CC(O)=NN=C1c1ccc(-n2ccnc2)cc1` (stereo unspecified) [CI-930], the ED50 in [1] turned out to be 0.013 mg/kg. Also, the inhibition in test [12] came to 9%; in test [2] it was 7%; in test [13], 12%; in test [3] it was 3%; in test [5], 23%; in [6], 9%. Also, the inhibition in test [8] is 5%; in test [10] it was 18%; in test [11] it was 69%.
On to `Nc1cc(-c2ccc(-n3ccnc3)cc2)nnc1O`, for which it took a dose of 0.3 mg/kg to reach the 50% effect level in test [1] (ED50). The inhibition in [2] came out at 10%; in test [17] it was 51%; in [3], 6%; in test [19], 44%; in test [4], 28%; in [6] it was 7%. Also, the inhibition is 20% in [7], 13% in [8], 64% in test [9] and 41% in test [11]. Also, the IC50 was 88 µM in test [14]; greater than 500 µM in test [15]; greater than 500 µM in test [18]; 22 µM in [20]; 110 µM in test [22]. Besides, the Ratio in [16] was less than 44; in [21], 200.
The compound `Oc1ccc(-c2ccc(-n3ccnc3)cc2)nn1` registered an ED50 in test [1] of 0.11 mg/kg. In addition, the inhibition in test [2] is 11%; in [17], 27%; in [3] it was 4%; in test [4], 15%; in [6] it was 6%; in test [7] it was 17%. Also, the inhibition was 80% in [9] and 56% in test [11]. For the same compound, the results for the concentration for half-maximal inhibition (IC50) in test [23], in [24] and in test [20] were 580 µM, 660 µM and 7.2 µM, respectively.
`CC1CC(c2ccc(-n3ccnc3)cc2)=NNC1=O` (stereo unspecified) came in with an ED50 in test [1] of 1 mg/kg. The inhibition in test [12] turned out to be 8%; in test [2], 7%; in test [13], 8%; in test [3], 0%; in test [25], 63%; in test [5], 26%. The inhibition in test [6] worked out at 2%; in test [8], 15%; in test [10] it was 27%; in test [11], 25%. Further, the IC50 in test [23] is greater than 1000 µM; in test [24], greater than 1000 µM; in test [20], 43 µM.
For the compound `Nc1cc(-c2ccncc2)c[nH]c1=O` [INAMRINONE], the IC50 was 720 µM and 580 µM in test [26]; greater than 1000 µM in test [23]; greater than 1000 µM in test [24].
In test [1], `Cc1nccn1-c1ccc(C2=NNC(=O)CC2)cc1` registered an ED50 of 0.3 mg/kg. Besides, the inhibition in test [2] stood at 4%; in [27], 22%; in test [3], 1%; in test [19], 19%; in [4], 18%; in [6], 0%. The inhibition stood at 16% in [7], 8% in test [8], 64% in [9] and 57% in test [11]. Moreover, the 50% inhibitory concentration (IC50) in test [26] was 420 µM; in test [14], 380 µM; in [15], 530 µM; in [18] it was 790 µM; in test [20] it was 2.3 µM. Also, the values for the Ratio in test [16] and in test [21] were 2.9 and 5.4, respectively.
